One data set concerns synaptic GABAARs. Particulars: ref Wafford et al., 2009; Jensen et al., 2013; cited from earlier work.
For data set [1] the following is noted: cited from earlier work.
The next data set deals with traumatic brain injury. The note with it: ref Wright et al., 2014, Skolnick et al.; cited from earlier work.
The subject of the next data set is humans. The note with it: 500 mg intravenously (iv.); ref Merryman et al., 1954; cited from earlier work.
The next data set deals with human GABAAR α1β1γ2 (Homo sapiens, UniProt P14867+P18505+P18507). The data set can be described thus: Voltage-clamp, modulation of GABA EC10 response in Xenopus laevis oocytes. In kind it is cell-based. The note with it: maximum modulation of the GABA EC10 response, mean ± S.E.M. (n = 3). The method in brief: (§1)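 Human GABAAR subtypes expressed in Xenopus laevis oocytes. The GABA EC10 (the concentration giving 10% of the maximal GABA response) was determined for each oocyte. Test compound was pre-applied for 30 s, then co-applied with EC10 GABA. Response = (I GABA EC10 + modulator / I GABA EC10) × 100, where I = current. Concentration-effect data were fitted to a four-parameter logistic equation.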
human GABAAR α1β1γ2, sequence (P14867 28-456): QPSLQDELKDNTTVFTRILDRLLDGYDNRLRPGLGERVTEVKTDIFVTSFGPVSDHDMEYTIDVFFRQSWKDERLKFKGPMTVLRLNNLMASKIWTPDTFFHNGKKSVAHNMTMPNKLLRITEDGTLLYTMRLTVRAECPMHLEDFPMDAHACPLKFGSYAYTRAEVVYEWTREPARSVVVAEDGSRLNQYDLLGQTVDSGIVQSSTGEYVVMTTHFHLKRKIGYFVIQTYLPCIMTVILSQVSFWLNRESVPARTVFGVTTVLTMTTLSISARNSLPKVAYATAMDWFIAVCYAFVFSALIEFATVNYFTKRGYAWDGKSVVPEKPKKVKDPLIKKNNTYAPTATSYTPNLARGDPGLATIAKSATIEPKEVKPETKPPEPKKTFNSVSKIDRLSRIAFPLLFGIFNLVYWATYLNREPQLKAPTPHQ
human GABAAR α1β1γ2, sequence (P18505 26-474): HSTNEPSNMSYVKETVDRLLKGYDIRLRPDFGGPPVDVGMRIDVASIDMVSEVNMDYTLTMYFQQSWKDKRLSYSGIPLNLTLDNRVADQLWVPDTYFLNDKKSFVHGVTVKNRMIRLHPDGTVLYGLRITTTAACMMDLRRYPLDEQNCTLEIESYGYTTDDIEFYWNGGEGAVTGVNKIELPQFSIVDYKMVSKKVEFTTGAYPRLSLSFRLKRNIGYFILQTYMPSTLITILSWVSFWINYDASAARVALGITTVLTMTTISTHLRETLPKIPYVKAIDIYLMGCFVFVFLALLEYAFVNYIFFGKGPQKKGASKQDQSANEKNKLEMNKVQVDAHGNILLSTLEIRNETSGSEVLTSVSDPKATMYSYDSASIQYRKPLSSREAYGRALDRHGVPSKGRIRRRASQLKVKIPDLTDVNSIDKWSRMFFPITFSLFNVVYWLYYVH
human GABAAR α1β1γ2, sequence (P18507 40-475): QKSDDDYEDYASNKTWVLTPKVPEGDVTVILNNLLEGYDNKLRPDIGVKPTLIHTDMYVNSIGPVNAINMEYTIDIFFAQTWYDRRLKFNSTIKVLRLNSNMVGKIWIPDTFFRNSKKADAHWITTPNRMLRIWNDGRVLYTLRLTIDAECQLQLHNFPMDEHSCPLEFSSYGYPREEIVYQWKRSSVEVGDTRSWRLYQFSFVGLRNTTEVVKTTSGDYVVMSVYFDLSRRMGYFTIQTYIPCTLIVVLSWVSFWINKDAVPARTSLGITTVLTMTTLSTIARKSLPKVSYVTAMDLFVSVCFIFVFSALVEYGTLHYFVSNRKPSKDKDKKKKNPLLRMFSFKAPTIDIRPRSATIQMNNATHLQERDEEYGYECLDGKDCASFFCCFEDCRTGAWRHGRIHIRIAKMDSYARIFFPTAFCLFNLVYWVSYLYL

Data set [2] deals with T1, human GABAAR α2β1γ2 (Homo sapiens, UniProt P18505+P18507+P47869). Briefly: Voltage-clamp, modulation of GABA EC10 response in Xenopus laevis oocytes. Type of data set: cell-based. Particulars: maximum modulation of the GABA EC10 response, mean ± S.E.M. (n = 3).
T1 sequence (P47869 29-451): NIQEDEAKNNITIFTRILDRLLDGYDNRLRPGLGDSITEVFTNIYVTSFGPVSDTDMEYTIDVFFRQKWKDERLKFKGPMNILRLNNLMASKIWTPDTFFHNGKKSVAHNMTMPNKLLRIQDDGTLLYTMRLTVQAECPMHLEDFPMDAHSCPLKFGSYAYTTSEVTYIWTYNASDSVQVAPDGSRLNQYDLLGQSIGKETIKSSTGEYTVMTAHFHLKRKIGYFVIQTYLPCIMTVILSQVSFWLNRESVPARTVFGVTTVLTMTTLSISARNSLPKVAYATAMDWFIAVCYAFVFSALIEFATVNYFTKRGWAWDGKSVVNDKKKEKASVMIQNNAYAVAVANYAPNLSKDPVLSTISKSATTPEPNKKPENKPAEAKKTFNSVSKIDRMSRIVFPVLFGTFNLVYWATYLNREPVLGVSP
T1 sequence (P18505 26-474): as the sequence (P18505 26-474) above
T1 sequence (P18507 40-475): as the sequence (P18507 40-475) above
The conditions of data set [3]: rodents; ref Irwin et al., 2015; cited from earlier work.
A further data set has as its target human GABAAR α4β3δ (Homo sapiens, UniProt O14764+P28472+P48169). The data set can be described thus: Voltage-clamp, modulation of GABA EC10 response in Xenopus laevis oocytes. Type of data set: cell-based. Particulars: maximum modulation of the GABA EC10 response, mean ± S.E.M. (n = 3). The method in brief:
as §1

The target in the next data set is human GABAAR α2β2γ2 (Homo sapiens, UniProt P18507+P47869+P47870). The data set can be described thus: Voltage-clamp, modulation of GABA EC10 response in Xenopus laevis oocytes. Type of data set: cell-based. Particulars: maximum modulation of the GABA EC10 response, mean ± S.E.M. (n = 3).
human GABAAR α2β2γ2, sequence (P47869 29-451): as the sequence (P47869 29-451) above
human GABAAR α2β2γ2, sequence (P47870 26-512): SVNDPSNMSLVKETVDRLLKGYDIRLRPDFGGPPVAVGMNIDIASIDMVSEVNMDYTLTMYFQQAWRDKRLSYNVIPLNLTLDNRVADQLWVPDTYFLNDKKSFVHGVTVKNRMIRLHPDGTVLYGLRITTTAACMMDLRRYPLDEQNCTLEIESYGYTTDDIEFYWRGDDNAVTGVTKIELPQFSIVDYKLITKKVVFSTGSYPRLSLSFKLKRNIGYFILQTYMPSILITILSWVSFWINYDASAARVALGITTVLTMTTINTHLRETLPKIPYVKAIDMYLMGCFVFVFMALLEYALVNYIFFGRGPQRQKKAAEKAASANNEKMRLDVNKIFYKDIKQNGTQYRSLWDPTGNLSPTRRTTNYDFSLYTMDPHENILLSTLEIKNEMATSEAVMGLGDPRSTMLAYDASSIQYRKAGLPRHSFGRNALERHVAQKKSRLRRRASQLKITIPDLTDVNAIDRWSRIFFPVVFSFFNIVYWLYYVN
human GABAAR α2β2γ2, sequence (P18507 40-475): as the sequence (P18507 40-475) above
For another data set, the target named is human GABAAR α1β2γ2 (Homo sapiens, UniProt P14867+P18507+P47870). Briefly: Voltage-clamp, modulation of GABA EC10 response in Xenopus laevis oocytes. Type of data set: cell-based. The note with it: maximum modulation of the GABA EC10 response, mean ± S.E.M. (n = 3). The method in brief: as §1
human GABAAR α1β2γ2, sequence (P14867 28-456): as the sequence (P14867 28-456) above
human GABAAR α1β2γ2, sequence (P47870 26-512): as the sequence (P47870 26-512) above
human GABAAR α1β2γ2, sequence (P18507 40-475): as the sequence (P18507 40-475) above
For data set [4], the system named is GABAARs. The note with it: ref Parakala et al., 2019; cited from earlier work.
The test system of a further data set is rodent seizure models. Particulars: ref Hogenkamp et al., 2014; cited from earlier work.
Data set [5] has as its system patients with moderate to severe major depressive disorder. Particulars: oral treatment for 14 days; ref Gunduz-Bruce et al., 2019; cited from earlier work.
The target of data set [6] is extrasynaptic (α4β2δ) GABAARs (Mus musculus, UniProt P22933+P63137+Q9D6F4). Briefly: Tonic current. In kind it is cell-based. Particulars: 1 μM; VB neuron of P21 mouse; reversed by bicuculline 20 μM. The essentials: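 Holding current was taken from the same −70 mV VB neuron recordings in P21 mouse horizontal slices. All-points histograms of holding current were compared under control, after test compound (1 μM), and after co-application of bicuculline (20 μM).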

The next data set relates to PPD. Particulars: cited from earlier work.
Data set [7] concerns the target synaptic (α1β2γ2) GABAARs (Mus musculus, UniProt P22723+P62812+P63137). Briefly: mIPSCs recorded from thalamic VB neurons in horizontal slice. The note with it: 1 μM, 10 min; VB neuron of P21 mouse, −70 mV. In kind it is cell-based. The method in brief: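 GABAAR mIPSCs were recorded at −70 mV from thalamic VB neurons in horizontal slices from P21 mice. Recordings were made under control conditions and after 10 min of test compound at 1 μM. mIPSC decay was examined.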

In another data set the test system is hippocampal DGGNs. The note with it: ref Modgil et al., 2017, cited from earlier work.
The next data set has as its system acute migraine. The note with it: in vivo; cited from earlier work.
The target in data set [8] is T1, human GABAAR α2β1γ2. Particulars: value marked #, ref Hogenkamp et al. (2014) and Carter et al. (1997); cited from earlier work.
The subject of data set [9] is GABAARs. The note with it: ref Harrison and Simmonds, 1984; cited from earlier work.
The conditions of data set [10]: ref Harrison and Simmonds, 1984; cited from earlier work.

Where two headings read alike, the source gives them in different places.

human GABAAR α4β3δ, sequence (P48169 36-554): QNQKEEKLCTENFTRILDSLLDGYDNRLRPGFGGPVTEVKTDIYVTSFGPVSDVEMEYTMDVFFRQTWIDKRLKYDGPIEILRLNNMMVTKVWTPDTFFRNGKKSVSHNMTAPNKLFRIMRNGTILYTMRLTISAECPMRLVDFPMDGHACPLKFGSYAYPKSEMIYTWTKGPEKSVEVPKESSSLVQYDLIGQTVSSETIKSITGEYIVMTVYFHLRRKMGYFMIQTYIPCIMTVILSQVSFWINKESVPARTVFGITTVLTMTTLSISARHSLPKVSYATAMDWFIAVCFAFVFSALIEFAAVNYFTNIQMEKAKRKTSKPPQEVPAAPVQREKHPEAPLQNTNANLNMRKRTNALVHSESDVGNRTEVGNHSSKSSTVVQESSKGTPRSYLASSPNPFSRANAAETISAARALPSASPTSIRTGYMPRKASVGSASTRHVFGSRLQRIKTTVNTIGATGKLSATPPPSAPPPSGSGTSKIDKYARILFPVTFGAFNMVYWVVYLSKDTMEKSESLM
human GABAAR α4β3δ, sequence (P28472 26-473): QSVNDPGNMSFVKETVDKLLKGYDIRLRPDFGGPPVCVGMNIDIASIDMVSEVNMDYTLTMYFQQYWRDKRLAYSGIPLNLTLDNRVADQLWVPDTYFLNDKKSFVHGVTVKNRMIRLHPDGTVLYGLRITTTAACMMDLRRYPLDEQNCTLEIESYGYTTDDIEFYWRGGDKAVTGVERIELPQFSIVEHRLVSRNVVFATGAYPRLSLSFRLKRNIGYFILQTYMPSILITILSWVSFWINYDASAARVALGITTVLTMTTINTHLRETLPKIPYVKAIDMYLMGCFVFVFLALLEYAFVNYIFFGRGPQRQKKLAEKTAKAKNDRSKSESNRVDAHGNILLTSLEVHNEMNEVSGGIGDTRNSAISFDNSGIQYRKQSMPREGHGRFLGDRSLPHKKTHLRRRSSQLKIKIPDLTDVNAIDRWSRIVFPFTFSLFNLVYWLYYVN
human GABAAR α4β3δ, sequence (O14764 25-452): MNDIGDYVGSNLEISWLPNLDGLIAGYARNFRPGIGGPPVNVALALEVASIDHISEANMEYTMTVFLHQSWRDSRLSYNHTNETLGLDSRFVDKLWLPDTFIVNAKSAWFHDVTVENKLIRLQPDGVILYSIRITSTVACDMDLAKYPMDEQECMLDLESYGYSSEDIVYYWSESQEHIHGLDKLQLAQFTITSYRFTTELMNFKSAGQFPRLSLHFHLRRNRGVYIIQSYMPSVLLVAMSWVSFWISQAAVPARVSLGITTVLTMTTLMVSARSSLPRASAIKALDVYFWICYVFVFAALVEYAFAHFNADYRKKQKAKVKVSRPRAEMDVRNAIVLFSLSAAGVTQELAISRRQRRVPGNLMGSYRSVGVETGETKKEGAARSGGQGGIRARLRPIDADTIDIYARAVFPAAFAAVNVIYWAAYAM
synaptic (α1β2γ2) GABAARs, sequence (P62812 28-455): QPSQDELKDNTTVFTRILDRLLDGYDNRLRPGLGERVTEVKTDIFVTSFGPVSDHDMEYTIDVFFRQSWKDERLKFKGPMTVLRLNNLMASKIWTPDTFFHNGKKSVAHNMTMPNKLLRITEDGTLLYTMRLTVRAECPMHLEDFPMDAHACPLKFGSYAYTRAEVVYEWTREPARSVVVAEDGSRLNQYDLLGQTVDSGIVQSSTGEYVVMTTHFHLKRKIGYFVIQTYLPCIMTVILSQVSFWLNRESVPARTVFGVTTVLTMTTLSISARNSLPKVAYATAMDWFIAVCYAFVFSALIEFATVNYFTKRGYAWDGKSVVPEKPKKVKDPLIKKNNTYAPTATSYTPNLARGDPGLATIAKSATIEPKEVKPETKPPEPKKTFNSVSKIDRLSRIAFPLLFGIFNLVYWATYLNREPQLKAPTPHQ
synaptic (α1β2γ2) GABAARs, sequence (P63137 25-512 limits assumed): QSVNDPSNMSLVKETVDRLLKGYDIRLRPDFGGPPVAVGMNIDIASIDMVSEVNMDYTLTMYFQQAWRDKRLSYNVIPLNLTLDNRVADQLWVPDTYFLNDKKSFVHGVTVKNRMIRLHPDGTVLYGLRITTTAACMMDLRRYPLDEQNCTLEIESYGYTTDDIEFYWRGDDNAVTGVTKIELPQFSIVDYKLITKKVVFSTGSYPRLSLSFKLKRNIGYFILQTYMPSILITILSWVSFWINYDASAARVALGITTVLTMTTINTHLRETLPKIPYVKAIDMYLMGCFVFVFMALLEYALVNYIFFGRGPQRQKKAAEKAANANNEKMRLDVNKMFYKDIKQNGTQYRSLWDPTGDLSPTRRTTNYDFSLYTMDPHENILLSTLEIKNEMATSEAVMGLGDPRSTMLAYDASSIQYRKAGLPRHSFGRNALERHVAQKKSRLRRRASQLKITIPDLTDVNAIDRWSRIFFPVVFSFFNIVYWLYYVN
synaptic (α1β2γ2) GABAARs, sequence (P22723 39-474): as the sequence (P18507 40-475) above

Consider `O=C(Nc1c(-c2cccs2)nc2ccccn12)c1ccc(Cl)cc1` [DS2], for which the “activity on synaptic GABAARs” value in the data set with synaptic GABAARs is recorded as “no activity”. Besides, the CNS penetration entry in data set [1] (ref Wafford et al., 2009, Jensen et al., 2013) was “poor CNS penetration”.

As to `CCOC(=O)Nc1ccc(NCc2c(C)cc(C)cc2C)cc1N` [AA29504], the “ratio of brain to plasma levels” value in data set [1] (ref Hoestgaard-Jensen et al., 2010) is listed as “favorable ratio of brain to plasma levels”.

As to `CC(=O)[C@H]1CC[C@H]2[C@@H]3CCC4=CC(=O)CC[C@]4(C)[C@H]3CC[C@]12C` [progesterone], in the data set on traumatic brain injury, the “outcome in phase III trials, moderate to severe traumatic brain injury” value was “failed to meet primary criteria”. Further, the effect in humans entry in the data set with humans is “anesthetic effect”.

With `CC(=O)[C@H]1CC[C@H]2[C@@H]3CC[C@H]4C[C@H](O)CC[C@]4(C)[C@H]3CC[C@]12C` [AlloP, 5α-pregnan-3α-ol-20-one], the “Max Mod ± SEM” value on human GABAAR α1β1γ2 is 817 ± 62 % control; at human GABAAR α2β1γ2 [2] it was 878 ± 211 % control; on human GABAAR α4β3δ it was 1401 ± 88 % control; at human GABAAR α2β2γ2 it was 485 ± 257 % control; at human GABAAR α1β2γ2, 909 ± 68 % control. Further, the “brain concentration relative to that in plasma” value in [3] is on record as 3 ×.

Turning to `C=C[C@]12CCC(=O)C=C1CC[C@H]1[C@@H]3CC[C@H](C(C)=O)[C@@]3(C)CC[C@@H]12` [ORG OD 02-0], the “direct interaction with GABAARs” value with GABAARs [4] is reported as “no direct interaction with GABAARs”.

`C[C@@]1(O)CC[C@@]2(C)[C@@H](CC[C@@H]3[C@@H]2CC[C@]2(C)[C@@H](c4cc(CO)on4)CC[C@@H]32)C1` [UCI-50027, 3-[3α-hydroxy-3β-methyl-5α-androstan-17β-yl]-5-(hydroxymethyl)isoxazole]: the “Max Mod ± SEM” value on human GABAAR α1β1γ2 was 472 ± 84 % control; on human GABAAR α2β1γ2 [2] it was 277 ± 47 % control; on human GABAAR α4β3δ it was 919 ± 229 % control; at human GABAAR α2β2γ2, 595 ± 176 % control; at human GABAAR α1β2γ2, 587 ± 91 % control. For the same compound, in the data set with rodent seizure models, the anticonvulsant/anxiolytic therapeutic index result was “greater anticonvulsant/anxiolytic therapeutic index than ganaxolone”.

For the compound `C[C@@]1(O)CC[C@H]2[C@H](CC[C@@H]3[C@@H]2CC[C@]2(C)[C@@H](C(=O)Cn4cc(C#N)cn4)CC[C@@H]32)C1` [SAGE-217, 3alpha-Hydroxy-3beta-methyl-21-(4-cyano-1H-pyrazol-1’-yl)-19-nor-5beta-pregnan-20-one], the “Max Mod ± SEM” value was 488 ± 33 % control at human GABAAR α1β1γ2; 851 ± 93 % control on human GABAAR α2β1γ2 [2]; 783 ± 122 % control on human GABAAR α4β3δ; 1355 ± 173 % control on human GABAAR α2β2γ2; 823 ± 353 % control on human GABAAR α1β2γ2. For the same compound, the depressive symptoms entry in [5] is given as “effective in reducing depressive symptoms”. In addition, the main side effects entry in [5] is “dizziness and somnolence/sedation”. Further, in data set [6], the tonic current entry is “enhance the tonic current”. Also, the “outcome of phase II study” value in the data set on PPD (30 mg p.o. once a day for 14 days, reported by Sage) is “positive results”. In data set [7], the “duration of miniature inhibitory postsynaptic currents (mIPSCs)” value is listed as “greatly prolong”.

On to `CC(=O)[C@H]1CC[C@H]2[C@@H]3CC[C@H]4C[C@](C)(O)CC[C@]4(C)[C@H]3CC[C@]12C` [Ganaxolone, 3alpha-hydroxy-3beta-methyl-5alpha-pregnan-20-one], for which the “Max Mod ± SEM” value is 1006 ± 241 % control on human GABAAR α1β1γ2; 1710 ± 534 % control on human GABAAR α4β3δ; 646 ± 254 % control at human GABAAR α2β2γ2; 1151 ± 367 % control at human GABAAR α1β2γ2; 700 ± 50^# % control at human GABAAR α2β1γ2 [8]. In the data set with hippocampal DGGNs (in contrast to allopregnanolone), the “sustained enhancement of tonic conductance” value was “did not produce a sustained enhancement”. The “acute effect on tonic current” value in the data set with hippocampal DGGNs is “acutely increased the tonic current”. Also, in the data set on PPD (oral (p.o) dose of 1175 mg once per day for 28 days, ref trade press), the “outcome in PPD, preliminary findings” value is reported as “not meeting primary endpoints”. Moreover, the “outcome in phase II trials, acute migraine” value in the data set on acute migraine is reported as “failed to demonstrate efficacy”.

In the case of `CC(=O)[C@H]1CC[C@H]2[C@@H]3CC[C@H]4C[C@@H](O)CC[C@]4(C)[C@H]3C(=O)C[C@]12C` [betaxalone], the “effect on GABAARs” value in the data set on GABAARs [9] is “no effect”. The behavioural effect entry in data set [10] was “behaviourally inert”.

These data come from publication PMC7231973 (Neurobiology of Stress, 2019).
